Xi reactivation = activators of inactive X chromosome reactivation, primary screen, imaging, XiGFP fibroblasts, GFP high-content imaging, set 2; XiGFP mouse fibroblasts, % GFP-positive cells imaging, 3 d; cells co-treated with 5-aza-dC sensitizer; scaled so ellipticine positive control = 100%; 0.055% of 360,000 active; AID 743238, 2013; activation, % at 7.58 µM;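 active = mean normalized replicate activation at least 10% and every replicate at or above 10%; inconclusive = only one of the two criteria met; inactive = mean below 10% and not all replicates reach 10%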;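 also: 0% = median of on-plate neutral control wells and 100% = ellipticine 6 µM median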
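System: 68-5-11 XiGFP fibroblast line | Buffer or medium: DMEM containing 5-aza-dC | Compound: Single point | Times: Compounds 3 days, fix/stain 15 min at room temperature | Benchmarks: Positive control ellipticine, 6 µM final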
DENV2 CPE = inhibitors of DENV2 cytopathic effect, primary screen, cell-based, plate reader, single concentration; DENV2-infected cells, cytopathic effect rescue; 1.7% of 350,000 active; CPE inhibition, % at 9.99 µM; in the data active = CPE inhibition above about 20%, passing the limit was not always enough; inconclusive = no clear call, values can overlap the other calls; tested in BHK-21 cells;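 also: 0% = median of neutral control wells and 100% = median of positive control wells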
FN deposit inh = inhibitors of fibronectin matrix deposition, primary screen, AH1F cells, Alexa488-fibronectin fluorescence, plate reader | AID 743247, 2014 | AH1F fibroblasts, overnight | inhibition, % at 12.6 µM | 0.086% of 350,000 active;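 active = mean inhibition across replicates of 30% or more, regardless of how many single replicates reach that level; inconclusive = mean under 30% yet at least half of replicates reach 30%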;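 also: positive control wells lacked labelled fibronectin entirely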
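Assay system: AH1F fibroblasts assembling fluorescent fibronectin matrix; Amount: 10000 AH1F cells per well; Buffer or medium: DMEM, 2% serum; Probe or stimulus: Alexa488-fibronectin, 24 nM final in well; Doses: single compound dose, delivered by pin transfer; Incubation: 1 h adhesion, overnight exposure; Measured by: fluorescence 485/525 nm; Read-out: fibronectin deposition inhibition.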
CASP6 VEID inh = human caspase-6 inhibitors, primary screen, biochemical, VEID-R110 fluorescence, single point, set 2; AID 686996, 2013; 0.53% of 350,000 active; inhibition, % at 12.5 µM; purified caspase-6, Z-VEID-R110 cleavage fluorescence; P55212;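 active = mean inhibition across replicates at least about 35%, with every replicate also reaching that limit, limit read from the data; inconclusive = only one of the two criteria met; inactive = neither criterion met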;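 also: 0% = median of neutral control wells and 100% = no fluorescence left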
Target sequence (P55212 24-179 limits assumed): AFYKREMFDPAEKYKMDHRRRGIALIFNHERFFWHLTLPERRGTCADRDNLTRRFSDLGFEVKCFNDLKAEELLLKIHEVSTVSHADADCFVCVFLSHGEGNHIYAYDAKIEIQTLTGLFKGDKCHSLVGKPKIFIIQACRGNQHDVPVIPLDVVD
Target sequence (P55212 194-293 limits assumed): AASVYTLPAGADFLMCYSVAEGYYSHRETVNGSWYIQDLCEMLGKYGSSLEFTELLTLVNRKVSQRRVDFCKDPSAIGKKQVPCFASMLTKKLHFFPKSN
CaV13 ICDI inh = Primary screen for inhibitors of IQ motif and Ca2+-dependent inactivation inhibitor domain binding in CACNA1D, Förster resonance energy transfer in living cells, …; inhibition, % at 12.3 µM; AID 743397; HEK cells, CFP/YFP FRET ICDI-IQ, plate reader, 10 min; percent FRET-ratio fall versus neutral wells; 0.098% of 340,000 active;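 active = mean replicate inhibition of at least 30% and at least 1% of replicates passing that level; inconclusive = only one of the two criteria is met; inactive = neither criterion is met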;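 also: 0% = median of the neutral control wells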
* marks the source's active call; other numbers are inactive results; ? = inconclusive; . = no result given; ! = a repeat was not active. Only some compounds are listed: those with a hit (about 2% of all), similar ones and a draw of the others.

SMILES	Xi reactivation	DENV2 CPE	FN deposit inh	CASP6 VEID inh	CaV13 ICDI inh
CO[C@H]1CN(C)C(=O)c2ccc(NC(=O)C3CC3)cc2OC[C@H](C)N(CC2CCOCC2)C[C@@H]1C	0	-13	7	2	.
C[C@H]1CN([C@@H](C)CO)C(=O)CCCn2cc(nn2)CO[C@@H]1CN(C)C(=O)c1ccc(N2CCN(C)CC2)cc1	0	64*!	0	-3	-6
COC(=O)C(=O)C1CCc2c(Cl)cc(OC)c(OC)c2C1=O (stereo not drawn)	1	65*	-20	79*	-16
COc1ccc(NC(=O)N(C)C[C@@H]2OCc3cn(nn3)CCCC(=O)N([C@@H](C)CO)C[C@@H]2C)c(OC)c1	0	.	-9	.	.
COCC(=O)N1[C@H](CO)[C@H](c2ccccc2-c2cccc(F)c2)[C@@H]1C#N	0	33*	-3	2	.
CCOc1cc(OCC)cc(C(=O)N2CCC[C@@H]2C(=O)N2CCC[C@@H]2C(=O)NCc2ccccc2Cl)c1	0	81*	3	-2	-6
O=C(C[C@H]1C[C@@H]2c3cc(NC(=O)Cc4ccncc4)ccc3O[C@@H]2[C@H](CO)O1)NCCN1CCCCC1	0	-1	.	-1	.
Cn1c(=O)c2cc(S(=O)(=O)NC(C(=O)Nc3cccc(F)c3)c3ccccc3)ccc2n(C)c1=O (stereo not drawn)	0	78*	-8	-3	-5
Cc1ccc(Nc2ncnc3sccc23)c(C)c1	0	5	-2	99*	-3
Cc1ccccc1NC(=O)NC1(C(=O)N2CCOCC2)CCCCC1	0	-4	-1	1	-4
CC(=NNc1ccc2ccccc2n1)c1ccccn1	33*	-17	-8	-20	-12
Nc1ccc(C#Cc2ccc3c(=O)c4ccccc4oc3c2)cc1	0	-10	-20	-2	106*
C[C@@H]1CN([C@@H](C)CO)C(=O)Cc2cc(NC(=O)c3ccncc3)ccc2O[C@@H]1CN(C)C(=O)Nc1cccc2ccccc12	0	-9	-5	11	.
Cc1ccc(S(=O)(=O)N2CCN(C(=O)COC(=O)c3ccccc3OC(F)F)CC2)c(C)c1	127*	3	-3	3	-3
C[C@@H]1CN([C@H](C)CO)C(=O)c2cccc(NC(=O)Nc3ccc4c(c3)OCO4)c2O[C@H]1CN(C)S(=O)(=O)c1cccs1	3	-6	.	1	.
COc1ccc(NC(=O)Nc2ccc3c(c2)C(=O)N([C@@H](C)CO)C[C@@H](C)[C@@H](CN(C)C(=O)Nc2ccc(OC)cc2)O3)cc1	1	26*	.	0	.
O=C(c1cccnc1)N1C[C@H]2[C@@H](c3ccccc31)[C@H](CO)N2CC1CCCC1	0	0	32*	0	.
CC(C)NC(=O)N1[C@H](CO)[C@@H](c2ccccc2)C12CN(C(=O)Cc1cccnc1)C2	0	31*	-1	42*	.
CCCOc1ccc(C(=O)NNC(=S)NC(=O)c2ccco2)cc1	0	-6	9	1	35*
C[C@H]1CCCCO[C@H](CN(C)S(=O)(=O)c2ccc(F)cc2)[C@@H](C)CN([C@@H](C)CO)C(=O)c2cc(NS(=O)(=O)c3cccs3)ccc2O1	1	-4	.	-1	.
CCS(=O)(=O)N1CCCCN2[C@H](CO)[C@@H](c3ccc(-c4ccc(C#N)cc4)cc3)[C@@H]2C1	0	65*	.	-3	.
O=C(C1CCCCC1)N1CC2(C1)[C@@H](c1ccccc1)[C@H](CO)N2Cc1ccccc1F	1	-9	.	-2	.
COc1ccc(/C(C)=N/NC(=O)c2ccc(CSc3cccc4cccnc34)cc2)cc1OC	.	.	3	.	-4
Cc1cc(O)c(C(C)C)cc1NC(=S)Nc1cc(C(C)C)c(O)cc1C	0	74*	-4	11	-21
Cc1c(C(=O)NCc2cccc([N+](=O)[O-])c2)sc(=O)n1Cc1ccc(F)cc1	0	?	13	1	8
SMILES	Xi reactivation	DENV2 CPE	FN deposit inh	CASP6 VEID inh	CaV13 ICDI inh
C[C@@H]1CCCCO[C@@H](CN(C)C(=O)C2CCCCC2)[C@@H](C)CN([C@H](C)CO)C(=O)c2cc(NC(=O)Nc3cccc4ccccc34)ccc2O1	0	22*	.	3	.
COC(=O)[C@@]12CCCCN1[C@H](c1ccc(-c3ccc(F)cc3)cc1)[C@H]1C(=O)N(C)C(=O)[C@H]12	0	39*	3	0	-4
Cc1ccc(S(=O)(=O)Nc2ccc3c(c2)C(=O)N([C@H](C)CO)C[C@H](C)[C@@H](CN(C)C(=O)Nc2cccc4ccccc24)O3)cc1	-1	41*	.	1	.
C[C@H](CO)N1C[C@H](C)[C@H](CN(C)C(=O)CC2CC2)Oc2cc(-c3cccnc3)ccc2S1(=O)=O	0	-8	.	-3	.
C[C@@H]1CN([C@H](C)CO)S(=O)(=O)c2ccc(Br)cc2O[C@@H]1CN(C)C(=O)CN1CCOCC1	0	55*!	-3	-2	-6
O=C(NCCC1CCCCN1S(=O)(=O)c1ccc(F)cc1)C(=O)NCc1ccccn1 (stereo not drawn)	0	?	4	-1	-6
N#CC[C@H](c1ccccc1)N1CCN(Cc2ccccc2)CCC1=O	0	60*	0	1	-4
COC(=O)CCc1c(C)c(C(=O)c2cc(F)c(F)c(F)c2F)c2ccccn12	0	0	5	62*	0
CCS(=O)(=O)N1CC2(CN[C@H](CO)c3c2c2ccc(OC)cc2n3C)C1	0	.	.	.	.
COc1ccc(S(=O)(=O)N(C)C[C@@H]2Oc3ccc(NS(C)(=O)=O)cc3CC(=O)N([C@@H](C)CO)C[C@@H]2C)cc1	0	12	.	-6	.
Cc1ccc(C)c(OCCC(=O)N2CCN(S(=O)(=O)c3cc(F)ccc3F)CC2)c1	0	-5	0	45*	-6
CN(C)CC(=O)N1[C@@H](CO)[C@H](c2ccccc2)C12CN(C(=O)c1ccc(F)cc1)C2	0	.	8	.	.
O=C(c1ccccn1)N1CC(=O)N2[C@H](CO)[C@H](c3ccc(C#Cc4ccccc4)cc3)[C@H]2C1	0	-3	.	.	.
CCC(=O)N(C)C[C@H]1N[C@@H](CO)[C@H]1c1ccc(-c2cccc(C#N)c2)cc1	0	0	-6	-1	.
O=C(C[C@H]1CC[C@@H]2[C@H](COC[C@@H](O)CN2C(=O)c2ccccc2F)O1)NCc1ccc(F)cc1	0	38*	-1	0	.
C=CCn1c(SC(F)F)nc2scc(-c3ccco3)c2c1=O	0	8	37*	-2	-6
C[C@@H]1CN(C)C(=O)Cc2cc(N(C)C)ccc2O[C@@H]1CN(C)C	0	.	-5	.	.
COc1ccc(CN(C)C[C@H]2Oc3ccc(NC(=O)Cn4cnnn4)cc3CC(=O)N([C@H](C)CO)C[C@@H]2C)cc1	0	10	.	-2	.
